Test results reported in ChEMBL document CHEMBL1255335 (Antimicrob Agents Chemother, 2008).
Values after ≈ are worked out from the molar mass of the structure shown.

Columns and labels:
Escherichia coli [1] = assay: Antibacterial activity against Escherichia coli DH5alpha with deltaampC by agar dilution method in presence of 2 ug/ml clavulanic acid; format: functional
Escherichia coli [2] = assay: Antibacterial activity against Escherichia coli DH5alpha expressing Klebsiella pneumoniae beta-lactamase SHV-1 by agar dilution method; format: functional
Klebsiella pneumoniae [3] = assay: Antibacterial activity against Klebsiella pneumoniae INSRA1229 harboring SHV-72 Ile8Phe, Ala146Val, and Lys234Arg mutations by agar dilution method
Escherichia coli [4] = assay: Antibacterial activity against Escherichia coli DH5alpha expressing Klebsiella pneumoniae beta-lactamase SHV-72 by agar dilution method in presence of 2 ug/ml clavulanic acid; format: functional
Escherichia coli [5] = assay: Antibacterial activity against Escherichia coli DH5alpha expressing Klebsiella pneumoniae beta-lactamase SHV-1 by agar dilution method in presence of 2 ug/ml clavulanic acid; format: functional
Klebsiella pneumoniae [6] = assay: Antibacterial activity against Klebsiella pneumoniae INSRA1229 harboring SHV-72 Ile8Phe, Ala146Val, and Lys234Arg mutations by agar dilution method in presence of 2 ug/ml clavulanic acid; format: functional
Escherichia coli [7] = assay: Antibacterial activity against Escherichia coli DH5alpha with deltaampC by agar dilution method; format: functional
Escherichia coli [8] = assay: Antibacterial activity against Escherichia coli DH5alpha expressing Klebsiella pneumoniae beta-lactamase SHV-72 by agar dilution method; format: functional
Klebsiella pneumoniae [9] = assay: Antibacterial activity against Klebsiella pneumoniae INSRA1229 harboring SHV-72 Ile8Phe, Ala146Val, and Lys234Arg mutations in presence of 4 ug/ml Tazobactam; format: functional
Escherichia coli [10] = assay: Antibacterial activity against Escherichia coli DH5alpha with deltaampC by agar dilution method in presence of 4 ug/ml Tazobactam; format: functional
Escherichia coli [11] = assay: Antibacterial activity against Escherichia coli DH5alpha expressing Klebsiella pneumoniae beta-lactamase SHV-1 by agar dilution method in presence of 4 ug/ml Tazobactam; format: functional
Escherichia coli [12] = assay: Antibacterial activity against Escherichia coli DH5alpha expressing Klebsiella pneumoniae beta-lactamase SHV-72 by agar dilution method in presence of 4 ug/ml Tazobactam; format: functional
[13] = substrate: CC1(C)S[C@@H]2[C@H](NC(=O)[C@H](C(=O)O)c3ccsc3)C(=O)N2[C@H]1C(=O)O; assay: (§1) Activity of Klebsiella pneumoniae Beta-Lactamase SHV-1
Outline: (§2)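 SHV-1 or SHV-72 came from E. coli DH5α ΔampC clones grown 18 h at 37°C. Enzymes were purified by ion exchange then gel filtration, with protein measured by BCA. Km and kcat were measured by pH-stat microacidimetry, fitting complete hydrolysis time courses by nonlinear least squares, three determinations per substrate.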

[14] = substrate: CC1(C)S[C@@H]2[C@H](NC(=O)Cc3ccccc3)C(=O)N2[C@H]1C(=O)O; assay: as §1; outline: as §2
[15] = substrate: CCN1CCN(C(=O)N[C@@H](C(=O)N[C@@H]2C(=O)N3[C@@H]2SC(C)(C)[C@@H]3C(=O)O)c2ccccc2)C(=O)C1=O; assay: (§3) Ratio of Kcat to Km for Klebsiella pneumoniae Beta-Lactamase SHV-1
Outline: (§4)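 kcat/Km came from Km and kcat of purified enzyme, which was expressed in E. coli DH5α ΔampC and purified by ion exchange then gel filtration. Both constants were measured by computerized pH-stat microacidimetry, with complete hydrolysis progress curves fitted by nonlinear least-squares regression. Each substrate was run three times.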

[16] = substrate: CC1(C)S[C@@H]2[C@H](NC(=O)[C@H](C(=O)O)c3ccsc3)C(=O)N2[C@H]1C(=O)O; assay: as §3; outline: as §4
[17] = substrate: CC1(C)S[C@@H]2[C@H](NC(=O)Cc3ccccc3)C(=O)N2[C@H]1C(=O)O; assay: as §3; outline: as §4
[18] = substrate: CCN1CCN(C(=O)N[C@@H](C(=O)N[C@@H]2C(=O)N3[C@@H]2SC(C)(C)[C@@H]3C(=O)O)c2ccccc2)C(=O)C1=O; assay: (§5) Ratio of Kcat to Km for Klebsiella pneumoniae Beta-Lactamase SHV-72; outline: as §4
[19] = substrate: CC1(C)S[C@@H]2[C@H](NC(=O)[C@H](C(=O)O)c3ccsc3)C(=O)N2[C@H]1C(=O)O; assay: as §5; outline: as §4
[20] = substrate: CC(=O)OCC1=C(C(=O)O)N2C(=O)[C@@H](NC(=O)Cc3cccs3)[C@H]2SC1; assay: as §5; outline: as §4
[21] = substrate: CC1(C)S[C@@H]2[C@H](NC(=O)[C@H](N)c3ccc(O)cc3)C(=O)N2[C@H]1C(=O)O; assay: as §5; outline: as §4
[22] = substrate: CC1(C)S[C@@H]2[C@H](NC(=O)Cc3ccccc3)C(=O)N2[C@H]1C(=O)O; assay: as §5; outline: as §4
[23] = substrate: CCN1CCN(C(=O)N[C@@H](C(=O)N[C@@H]2C(=O)N3[C@@H]2SC(C)(C)[C@@H]3C(=O)O)c2ccccc2)C(=O)C1=O; assay: (§6) Activity of Klebsiella pneumoniae Beta-Lactamase SHV-72; outline: as §2
[24] = substrate: CC1(C)S[C@@H]2[C@H](NC(=O)[C@H](C(=O)O)c3ccsc3)C(=O)N2[C@H]1C(=O)O; assay: as §6; outline: as §2
[25] = substrate: CC(=O)OCC1=C(C(=O)O)N2C(=O)[C@@H](NC(=O)Cc3cccs3)[C@H]2SC1; assay: as §6; outline: as §2
[26] = substrate: CC1(C)S[C@@H]2[C@H](NC(=O)[C@H](N)c3ccc(O)cc3)C(=O)N2[C@H]1C(=O)O; assay: as §6; outline: as §2
[27] = substrate: CO/N=C(\C(=O)N[C@@H]1C(=O)N2C(C(=O)O)=C(COC(C)=O)CS[C@H]12)c1csc(N)n1; assay: as §6; outline: as §2
[28] = substrate: CC(C)(O/N=C(\C(=O)N[C@@H]1C(=O)N2C(C(=O)[O-])=C(C[n+]3ccccc3)CS[C@H]12)c1csc(N)n1)C(=O)O; assay: as §6; outline: as §2
[29] = substrate: CC1(C)S[C@@H]2[C@H](NC(=O)Cc3ccccc3)C(=O)N2[C@H]1C(=O)O; assay: as §6; outline: as §2
[30] = Escherichia coli, DH5alpha, read-out: MIC

Molecule	MIC (Escherichia coli [2]) [µg/mL]	MIC (Klebsiella pneumoniae [3]) [µg/mL]	MIC (Escherichia coli [7]) [µg/mL]	MIC (Escherichia coli [8]; [30]) [µg/mL]	further results
CC1(C)S[C@@H]2[C@H](NC(=O)[C@H](N)c3ccc(O)cc3)C(=O)N2[C@H]1C(=O)O [AMOXICILLIN]	2050 (≈ 5600 µM)	2050 (≈ 5600 µM)	8 (≈ 21.9 µM)	512 (≈ 1400 µM)	MIC (Escherichia coli [1]): 8 µM; MIC (Escherichia coli [4]): 64 µM; MIC (Escherichia coli [5]): 8 µM; MIC (Klebsiella pneumoniae [6]): 64 µM
CC1(C)S[C@@H]2[C@H](/N=C/N3CCCCCC3)C(=O)N2[C@H]1C(=O)O [AMDINOCILLIN]	0.5 (≈ 1.54 µM)	0.25 (≈ 0.768 µM)	0.125 (≈ 0.384 µM)	0.25 (≈ 0.768 µM)	
O=C(O)c1cn(C2CC2)c2cc(N3CCNCC3)c(F)cc2c1=O [CIPROFLOXACIN]	≤ 0.125	≤ 0.125	≤ 0.125	≤ 0.125	
CC(C)(O/N=C(\C(=O)N[C@@H]1C(=O)N2C(C(=O)[O-])=C(C[n+]3ccccc3)CS[C@H]12)c1csc(N)n1)C(=O)O [CEFTAZIDIME]	0.5 (≈ 0.915 µM)		0.25 (≈ 0.457 µM)	0.25 (≈ 0.457 µM)	MIC (Escherichia coli [1]): 0.125 µg/mL; MIC (Escherichia coli [4]): 0.25 µg/mL; MIC (Escherichia coli [5]): 0.25 µg/mL
CO/N=C(\C(=O)N[C@@H]1C(=O)N2C(C(=O)O)=C(COC(C)=O)CS[C@H]12)c1csc(N)n1 [CEFOTAXIME]	0.06 (≈ 0.132 µM)	0.125 (≈ 0.274 µM)	0.06 (≈ 0.132 µM)	0.06 (≈ 0.132 µM)	MIC (Escherichia coli [1]): 0.06 µg/mL; MIC (Escherichia coli [4]): 0.06 µg/mL; MIC (Escherichia coli [5]): 0.06 µg/mL; MIC (Klebsiella pneumoniae [6]): 0.06 µg/mL
COc1cc(Cc2cnc(N)nc2N)cc(OC)c1OC [TRIMETHOPRIM]	≤ 0.125	0.5 (≈ 1.72 µM)	≤ 0.125	≤ 0.125	
CCN1CCN(C(=O)N[C@@H](C(=O)N[C@@H]2C(=O)N3[C@@H]2SC(C)(C)[C@@H]3C(=O)O)c2ccccc2)C(=O)C1=O [PIPERACILLIN]	64 (≈ 124 µM)	32 (≈ 61.8 µM)	2 (≈ 3.86 µM)	4 (≈ 7.73 µM)	MIC (Klebsiella pneumoniae [9]): 2 µM; MIC (Escherichia coli [10]): 2 µM; MIC (Escherichia coli [11]): 2 µM; MIC (Escherichia coli [12]): 2 µM
CC1(C)S[C@@H]2[C@H](NC(=O)[C@H](C(=O)O)c3ccsc3)C(=O)N2[C@H]1C(=O)O [TICARCILLIN]	1020 (≈ 2660 µM)	512 (≈ 1330 µM)	4 (≈ 10.4 µM)	8 (≈ 20.8 µM)	
CO/N=C(\C(=O)N[C@@H]1C(=O)N2C(C(=O)O)=C(COC(N)=O)CS[C@H]12)c1ccco1 [CEFUROXIME]	4 (≈ 9.43 µM)	2 (≈ 4.71 µM)	4 (≈ 9.43 µM)	8 (≈ 18.9 µM)	
CCN1CCN(C(=O)N[C@@H](C(=O)N[C@@H]2C(=O)N3C(C(=O)O)=C(CSc4nnnn4C)CS[C@H]23)c2ccc(O)cc2)C(=O)C1=O [CEFOPERAZONE]	4 (≈ 6.2 µM)	2 (≈ 3.1 µM)	≤ 0.25	≤ 0.25	
CO[C@@]1(NC(=O)Cc2cccs2)C(=O)N2C(C(=O)O)=C(COC(N)=O)CS[C@@H]21 [CEFOXITIN]	8 (≈ 18.7 µM)	4 (≈ 9.36 µM)	4 (≈ 9.36 µM)	8 (≈ 18.7 µM)	
GENTAMICIN	0.25		< 0.125		MIC (Escherichia coli [8]): 0.25 µg/mL
CC(=O)OCC1=C(C(=O)O)N2C(=O)[C@@H](NC(=O)Cc3cccs3)[C@H]2SC1 [CEPHALOTHIN]	16 (≈ 40.4 µM)	8 (≈ 20.2 µM)	8 (≈ 20.2 µM)	4 (≈ 10.1 µM)	
CO/N=C(\C(=O)N[C@@H]1C(=O)N2C(C(=O)O)=C(CSc3nc(=O)c(O)nn3C)CS[C@H]12)c1csc(N)n1 [CEFTRIAXONE]	0.03 (≈ 0.0541 µM)	0.03 (≈ 0.0541 µM)	0.03 (≈ 0.0541 µM)	0.03 (≈ 0.0541 µM)	MIC (Escherichia coli [1]): 0.06 µg/mL; MIC (Escherichia coli [5]): 0.03 µg/mL; MIC (Klebsiella pneumoniae [6]): ≤ 0.015 µg/mL; MIC (Escherichia coli [8]): 0.03 µg/mL (≈ 0.0541 µM)
C[C@@H](O)[C@H]1C(=O)N2C(C(=O)O)=C(SCCNC=N)C[C@H]12 [IMIPENEM ANHYDROUS]		0.125 (≈ 0.418 µM)			
CO/N=C(\C(=O)N[C@@H]1C(=O)N2C(C(=O)[O-])=C(C[N+]3(C)CCCC3)CS[C@H]12)c1csc(N)n1	0.03 (≈ 0.0624 µM)	0.03 (≈ 0.0624 µM)	0.03 (≈ 0.0624 µM)	0.03 (≈ 0.0624 µM)	
Beta-lactamase SHV-1 (Klebsiella pneumoniae), P0AD64 (protein) MRYIRLCIISLLATLPLAVHASPQPLEQIKLSESQLSGRVGMIEMDLASGRTLTAWRADERFPMMSTFKVVLCGAVLARVDAGDEQLERKIHYRQQDLVDYSPVSEKHLADGMTVGELCAAAITMSDNSAANLLLATVGGPAGLTAFLRQIGDNVTRLDRWETELNEALPGDARDTTTPASMAATLRKLLTSQRLSARSQRQLLQWMVDDRVAGPLIRSVLPAGWFIADKTGAGERGARGIVALLGPNNKAERIVVIYLRDTPASMAERNQQIAGIGAALIEHWQR					Km [13]: 11 µM; kcat [14]: 1940 s⁻¹; kcat/Km [15]: 6.21e+07 M⁻¹ s⁻¹; kcat/Km [16]: 2e+07 M⁻¹ s⁻¹; kcat/Km [17]: 8.42e+07 M⁻¹ s⁻¹
Beta-lactamase SHV-72 (Klebsiella pneumoniae), A0ZX81 (protein) MRYFRLCIISLLATLPLAVHASPQPLEQIKLSESQLSGRVGMIEMDLASGRTLTAWRADERFPMMSTFKVVLCGAVLARVDAGDEQLERKIHYRQQDLVDYSPVSEKHLADGMTVGELCAAAITMSDNSAANLLLATVGGPVGLTAFLRQIGDNVTRLDRWETELNEALPGDARDTTTPASMAATLRKLLTSQRLSARSQRQLLQWMVDDRVAGPLIRSVLPAGWFIADRTGAGERGARGIVALLGPNNKAERIVVIYLRDTPASMAERNQQIAGIGAALIEHWQR					kcat/Km [18]: 4.46e+07 M⁻¹ s⁻¹; kcat/Km [19]: 3.55e+07 M⁻¹ s⁻¹; kcat/Km [20]: 300000 M⁻¹ s⁻¹; kcat/Km [21]: 2.26e+08 M⁻¹ s⁻¹; kcat/Km [22]: 2.86e+08 M⁻¹ s⁻¹; Km [23]: 43 µM; kcat [23]: 1920 s⁻¹; Km [24]: 36 µM; kcat [24]: 1280 s⁻¹; Km [25]: 141 µM; kcat [25]: 38 s⁻¹; Km [26]: 26 µM; kcat [26]: 5880 s⁻¹; kcat [27]: < 0.1 s⁻¹; kcat [28]: < 0.1 s⁻¹; Km [29]: 19 µM; kcat [29]: 5440 s⁻¹
